Assay [1] has as its target T1, Autotaxin (Homo sapiens, UniProt Q13822). The assay can be described thus: Inhibition of human recombinant C-terminal FLAG-tagged autotaxin expressed in baculovirus-infected Sf9 cells assessed as FS-3 hydrolysis at 10 uM relative to control. In a few lines:
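Single-dose screen: inhibitor 10 μM final, purified recombinant human ATX 8.3 nM, FS-3 1 μM, fatty acid free BSA 30 μM in Tris pH 8 buffer (1 mM MgCl2, 1 mM CaCl2, 3 mM KCl, 140 mM NaCl), 37 °C. Fluorescence (ex 485/em 538) read every 2 min; percent activity vs vehicle after no-ATX subtraction at 1 h; mean ± SD of three wells.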

Assay [2] concerns the target T1, Autotaxin. The assay can be described thus: Inhibition of human recombinant C-terminal FLAG-tagged autotaxin expressed in baculovirus-infected Sf9 cells assessed as FS-3 hydrolysis. The method, boiled down: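 Dose response: final inhibitor 30, 10, 3, 1, 0.3, 0.1, 0.03 μM, plus 0.01 and 0.003 μM for some compounds; purified human ATX 8.3 nM, 1 μM FS-3, 30 μM fatty acid free BSA, Tris pH 8 buffer, 37 °C. Fluorescence ex 485/em 538 every 2 min; percent activity vs vehicle at 1 h after no-ATX background subtraction; mean of three wells.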

The record followed here is ChEMBL document CHEMBL1156229, “Pharmacophore development and application toward the identification of novel, small-molecule autotaxin inhibitors” (J Med Chem, 2010).

The structures appear in SMILES notation.

What is called inhibition is the relative decrease from the control value, in per cent. The term IC50 denotes the concentration that inhibits the measured activity by half. Consider `O=C(Nc1ccc(/C=C/c2ccc(NC(=O)c3cc(S(=O)(=O)O)c4cccnc4c3O)cc2S(=O)(=O)O)c(S(=O)(=O)O)c1)c1cc(S(=O)(=O)O)c2cccnc2c1O`, for which, at Autotaxin [1], the inhibition stood at 53%. At Autotaxin [2], the IC50 came to 7.4 µM.
The matching figures for `Cc1ccc(C)c(/N=N/c2c(S(=O)(=O)O)cc3cc(NC(=O)Nc4ccc5c(O)c(/N=N/c6ccc7cc(S(=O)(=O)O)ccc7c6)c(S(=O)(=O)O)cc5c4)ccc3c2O)c1`: 65% and 15.5 µM.
The matching figures for `Cc1c(N)cc(S(=O)(=O)O)c(/N=N/c2ccc(-c3ccc(/N=N/c4c(S(=O)(=O)O)cc5cc(S(=O)(=O)O)c(/N=N/c6cccc([N+](=O)[O-])c6)c(N)c5c4O)cc3)cc2)c1N`: 68% and 5.9 µM.
The like results for `Nc1ccc2cc(S(=O)(=O)O)cc(O)c2c1/N=N/c1ccc(-c2ccc(/N=N/c3c(S(=O)(=O)O)cc4cc(S(=O)(=O)O)c(/N=N/c5ccc([N+](=O)[O-])cc5)c(N)c4c3O)cc2)cc1` were, in that order, 57% and 17.4 µM.
Turning to `Cc1cc(-c2ccc(/N=N/c3c(N)c(S(=O)(=O)O)cc4cc(S(=O)(=O)O)ccc34)c(C)c2)ccc1/N=N/c1cc(S(=O)(=O)O)c2ccccc2c1N`, on Autotaxin [1], the inhibition came to 68%. Moreover, the IC50 on Autotaxin [2] came to 13.4 µM.
Take `COc1cc(NC(=O)c2ccc(NC(=O)c3ccc(N)cc3)cc2)c(OC)cc1/N=N/c1cc(C)c(/N=N/c2cc(S(=O)(=O)O)c3cccc(S(=O)(=O)O)c3c2)cc1C`: on Autotaxin [1], the inhibition turned out to be 53%. The IC50 on Autotaxin [2] worked out at 7.6 µM.
`Nc1c(/N=N/c2ccc(-c3ccc(/N=N/c4c(S(=O)(=O)O)cc5cc(S(=O)(=O)O)c(/N=N/c6ccccc6)c(O)c5c4N)cc3)cc2)ccc2c(S(=O)(=O)O)cccc12`: the inhibition on Autotaxin [1] was 75%. Besides, the IC50 on Autotaxin [2] is 2.42 µM.
The matching figures for `CC(=O)Nc1cc(/N=N/c2ccc(NC(=O)c3ccc(N)cc3)cc2C)c(S(=O)(=O)O)cc1/N=N/c1ccc(/N=N/c2ccc(S(=O)(=O)O)cc2)cc1`: 74% and 5.4 µM.
For the molecule `O=C(Nc1ccc2c(O)c(/N=N/c3ccccc3)c(S(=O)(=O)O)cc2c1)Nc1ccc2c(O)c(/N=N/c3ccc4cc(S(=O)(=O)O)ccc4c3)c(S(=O)(=O)O)cc2c1`, the inhibition at Autotaxin [1] is 61%. Also, the IC50 on Autotaxin [2] stood at 19.1 µM.
Turning to `O=S(=O)(O)c1ccc(-c2c3nc(c(-c4ccc(S(=O)(=O)O)cc4)c4ccc([nH]4)c(-c4ccc(S(=O)(=O)O)cc4)c4ccc([nH]4)c(-c4ccc(S(=O)(=O)O)cc4)c4nc2C=C4)C=C3)cc1` [TETRAPHENYLPORPHINE TETRASULFONIC ACID], the inhibition at Autotaxin [1] turned out to be 61%. The IC50 on Autotaxin [2] (sf9) was 7.8 µM.
For the molecule `O=C(Nc1ccc2cc(S(=O)(=O)O)ccc2c1)c1ccc(/N=N/c2c(S(=O)(=O)O)cc3cc(S(=O)(=O)O)cc(NC(=O)c4ccccc4)c3c2O)cc1`, the inhibition at Autotaxin [1] came out at 72%. In addition, the IC50 at Autotaxin [2] was determined as 8.9 µM.
The matching figures for `CC(=O)Nc1ccc(/C=C/c2ccc(NC(=O)Nc3ccc(/C=C/c4ccc(NC(C)=O)cc4S(=O)(=O)O)c(S(=O)(=O)O)c3)cc2S(=O)(=O)O)c(S(=O)(=O)O)c1`: 49% and 23 µM.
Take `COc1cc(/N=N/c2cc(S(=O)(=O)O)cc3cc(S(=O)(=O)O)cc(O)c23)c(C)cc1/N=N/c1c(S(=O)(=O)O)cc2cc(Nc3ccccc3)ccc2c1O`: the inhibition at Autotaxin [1] stood at 53%. For the same molecule, the 50% inhibitory concentration (IC50) at Autotaxin [2] amounted to 37.6 µM.
Regarding `Nc1c(S(=O)(=O)O)cc2cc(S(=O)(=O)O)ccc2c1/N=N/c1ccc(-c2ccc(/N=N/c3c(N)c(S(=O)(=O)O)cc4cc(S(=O)(=O)O)ccc34)c(S(=O)(=O)O)c2)cc1`, on Autotaxin [1], the inhibition was 51%. The IC50 on Autotaxin [2] came out at 12.6 µM.
The matching figures for `Nc1ccc2cc(S(=O)(=O)O)cc(O)c2c1/N=N/c1ccc(NC(=O)c2ccc(C(=O)Nc3ccc(/N=N/c4c(N)ccc5cc(S(=O)(=O)O)cc(O)c45)c(S(=O)(=O)O)c3)cc2)cc1S(=O)(=O)O`: 52% and 9.8 µM.
The like results for `Cc1cc(/C(=C2C=C/C(=N\c3ccc(S(=O)(=O)O)cc3)C=C\2)c2ccc(Nc3ccc(S(=O)(=O)O)cc3)cc2)cc(S(=O)(=O)O)c1N` were, in that order, 55% and 8.7 µM.
The matching figures for `O=C(Nc1cc(S(=O)(=O)O)cc2cc(S(=O)(=O)O)c(/N=N/c3cc(Nc4nc(O)nc(Nc5ccc(S(=O)(=O)O)cc5)n4)ccc3S(=O)(=O)O)c(O)c12)c1ccccc1`: 76% and 7.3 µM.
For `COc1cc(/N=N/c2c(S(=O)(=O)O)cc3cc(NC(=O)Nc4ccc5c(O)c(/N=N/c6ccc7cc(S(=O)(=O)O)ccc7c6)c(S(=O)(=O)O)cc5c4)ccc3c2O)c(C)cc1N`, the inhibition on Autotaxin [1] came to 70%. In addition, the IC50 at Autotaxin [2] worked out at 13.8 µM.
The like results for `COc1ccccc1/N=N/c1c(S(=O)(=O)O)cc2cc(NC(=O)Nc3ccc4c(O)c(/N=N/c5ccc(S(=O)(=O)O)cc5C)c(S(=O)(=O)O)cc4c3)ccc2c1O` were, in that order, 59% and 18.2 µM.
As to `O=S(=O)([O-])c1cccc2c1c(Nc1ccccc1)cc1c2nc2cc(S(=O)(=O)O)c(Nc3ccccc3)cc2[n+]1-c1ccccc1`, the inhibition at Autotaxin [1] came out at 51%. The concentration for half-maximal inhibition (IC50) on Autotaxin [2] is 9.3 µM.
Consider `Nc1ccc2cc(S(=O)(=O)O)c(/N=N/c3ccc(-c4ccc(/N=N/c5c(S(=O)(=O)O)cc6cc(S(=O)(=O)O)c(/N=N/c7cccc([N+](=O)[O-])c7)c(N)c6c5O)cc4)cc3)c(O)c2c1`, for which the inhibition on Autotaxin [1] was 65%. Also, the IC50 on Autotaxin [2] was 28.1 µM.
With `O=C(O)c1cc(O)c(O)c(OC(=O)c2cc(O)c(O)c(O)c2CNc2ccc3cc(S(=O)(=O)O)cc(S(=O)(=O)O)c3c2)c1`, the inhibition at Autotaxin [1] is 2%.
The same measure, in the same setting: as for `Cc1ccc(C(=O)Nc2ccc(S(=O)(=O)O)c3cc(S(=O)(=O)O)cc(S(=O)(=O)O)c23)cc1NC(=O)c1cccc(NC(=O)Nc2cccc(C(=O)Nc3cc(C(=O)Nc4ccc(S(=O)(=O)O)c5cc(S(=O)(=O)O)cc(S(=O)(=O)O)c45)ccc3C)c2)c1`, the figure is 27%.
Consider `Cc1ccccc1/N=N/c1c(S(=O)(=O)O)cc2cc(NC(=O)Nc3ccc4c(O)c(/N=N/c5ccc6cc(S(=O)(=O)O)ccc6c5)c(S(=O)(=O)O)cc4c3)ccc2c1O`, for which the inhibition at Autotaxin [1] turned out to be 71%. Moreover, the IC50 at Autotaxin [2] amounted to 11.6 µM.
For the molecule `O=C(Nc1ccc2cc(S(=O)(=O)O)ccc2c1)c1ccc([N+](=O)[O-])cc1`, the inhibition at Autotaxin [1] is -1%.
With `Cc1cccc(/N=N/c2c(S(=O)(=O)O)cc3cc(NC(=O)Nc4ccc5c(O)c(/N=N/c6ccc7cc(S(=O)(=O)O)ccc7c6)c(S(=O)(=O)O)cc5c4)ccc3c2O)c1`, the inhibition at Autotaxin [1] turned out to be 80%. For the same molecule, the half-maximal inhibitory concentration (IC50) on Autotaxin [2] was determined as 12 µM.
Take `O=C(Nc1ccc2cc(S(=O)(=O)O)cc(O)c2c1)Nc1ccc2cc(S(=O)(=O)O)cc(O)c2c1`: the inhibition on Autotaxin [1] was -6%.
Still for that read-out and setting: as for `Cc1ccc(Nc2ccc(Nc3ccc(C)cc3S(=O)(=O)O)c3c2C(=O)c2ccccc2C3=O)c(S(=O)(=O)O)c1`, the figure is 8%; as for `O=C(N/N=C/c1ccccc1S(=O)(=O)O)N/N=C/c1ccccc1S(=O)(=O)O`, -5%.
As for `COc1ccccc1/N=N/c1c(S(=O)(=O)O)cc2cc(NC(=O)Nc3ccc4c(O)c(/N=N/c5c(N)ccc6cc(S(=O)(=O)O)ccc56)c(S(=O)(=O)O)cc4c3)ccc2c1O`, the inhibition at Autotaxin [1] was found to be 84%. In addition, on Autotaxin [2], the half-inhibitory concentration (IC50) turned out to be 11.6 µM.
With `O=C(Nc1cccc(C(=O)Nc2ccc(S(=O)(=O)O)c3cc(S(=O)(=O)O)cc(S(=O)(=O)O)c23)c1)Nc1cccc(C(=O)Nc2cccc3c(S(=O)(=O)O)c(S(=O)(=O)O)cc(S(=O)(=O)O)c23)c1`, the inhibition at Autotaxin [1] was found to be 27%.
For the molecule `O=C(CC(C(=O)O)S(=O)(=O)O)Nc1ccc(S(=O)(=O)c2ccc(NC(=O)CC(C(=O)O)S(=O)(=O)O)cc2)cc1` (stereo not drawn), on Autotaxin [1], the inhibition stood at 1%.
On the same count and under the same terms, as for `O=C(O)c1ccccc1-c1c2cc/c(=N\c3ccccc3)cc-2oc2cc(Nc3ccc(S(=O)(=O)O)cc3)ccc12`, the figure is 27%; as for `O=S(=O)(O)c1ccccc1/C=N/NC(=S)N/N=C/c1ccccc1S(=O)(=O)O`, 1%.
As to `Cc1cc(/N=N/c2ccc(/C=C/c3ccc(/N=N/c4cc(C)c(N)c(/N=N/c5ccc(S(=O)(=O)O)cc5)c4N)cc3S(=O)(=O)O)c(S(=O)(=O)O)c2)c(N)c(/N=N/c2ccc(S(=O)(=O)O)cc2)c1N`, the inhibition at Autotaxin [1] stood at 35%.
Same read-out and setting: as for `O=C(Nc1cccc(C(=O)Nc2ccc3cc(S(=O)(=O)O)cc(S(=O)(=O)O)c3c2)c1)Nc1cccc(C(=O)Nc2ccc3cc(S(=O)(=O)O)cc(S(=O)(=O)O)c3c2)c1`, the figure is 29%; as for `O=C(N/N=C/c1ccc(O)c(S(=O)(=O)O)c1)C(=O)N/N=C/c1ccc(O)c(S(=O)(=O)O)c1`, 5%; as for `O=C(N/N=C/c1ccccc1S(=O)(=O)O)C(=O)N/N=C/c1ccccc1S(=O)(=O)O`, -2%.
As to `O=C(N/N=C/c1ccc(O)c(S(=O)(=O)O)c1)N/N=C/c1ccc(O)c(S(=O)(=O)O)c1`, the inhibition at Autotaxin [1] amounted to 6%.
Same read-out and setting: the result for `COc1cc(S(=O)(=O)O)ccc1/N=N/C(=N\Nc1ccc(S(=O)(=O)O)cc1OC)C(N)=O` reads -1%; that for `O=C(Nc1ccccc1)C(=N/Nc1cc(S(=O)(=O)O)ccc1O)/N=N/c1cc(S(=O)(=O)O)ccc1O`, 0%; that for `Nc1ccc2cc(S(=O)(=O)O)cc(O)c2c1/N=N/c1ccc(NC(=O)Nc2ccc(/N=N/c3c(N)ccc4cc(S(=O)(=O)O)cc(O)c34)c(S(=O)(=O)O)c2)cc1S(=O)(=O)O`, 22%.
With `Nc1ccc(NC(=O)c2ccc(C(=O)Nc3ccc4c(O)cc(S(=O)(=O)O)cc4c3)cc2)cc1`, at Autotaxin [1], the inhibition amounted to 20%.
Regarding `COc1cc(/N=N/c2c(C)cc(C)cc2S(=O)(=O)O)c(C)cc1/N=N/c1c(S(=O)(=O)O)cc2cc(Nc3ccccc3)ccc2c1O`, the inhibition at Autotaxin [1] is 2%.
